According to ChEMBL document CHEMBL2163287, “Nitro seco analogues of the duocarmycins containing sulfonate leaving groups as hypoxia-activated prodrugs for cancer therapy” (J Med Chem, 2012):
Active and inactive are the calls of the source. The calls are words filed in the database; no cut-off is given here.

Tests used:
HT-29 [1] = assay: Ratio of IC50 for human HT-29 cells under oxic condition to IC50 for human HT-29 cells under hypoxic condition; type: functional
Procedure, shortened: (§1)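 Log-phase monolayers were exposed 4 h under 20% O₂ or anoxia (<20 ppm O₂), then stained with sulforhodamine B 5 days later. IC50, interpolated as the concentration reducing cell density to 50% of same-plate controls, is given as mean of 3−9 experiments. HCR = IC50(oxic)/IC50(hypoxic), taken as the mean of intraexperiment ratios from 3−6 experiments.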

HT-29 [2] = assay: Cytotoxicity against human HT-29 cells under oxic condition assessed as inhibition of cell proliferation after 4 hrs by SRB method; type: functional, cell-based; details: HT-29, 4 h; procedure, shortened: as §1
HT-29 [3] = assay: Cytotoxicity against human HT-29 cells under hypoxic condition assessed as inhibition of cell proliferation after 4 hrs by SRB method; type: functional, cell-based; details: HT-29, 4 h; procedure, shortened: as §1
SiHa [4] = assay: Cytotoxicity against human SiHa cells under hypoxic condition assessed as inhibition of cell proliferation after 4 hrs; type: functional, cell-based
Procedure, shortened: (§2)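 Log-phase monolayers were exposed to drug for 4 h, aerobic (20% O2) for line 5 and anoxic (<20 ppm O2) for line 4. Cell density was read by sulforhodamine B staining 5 days later. IC50 was interpolated as the concentration reducing density to 50% of same-plate controls; mean ± SEM of 3–9 experiments.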

SiHa [5] = assay: Cytotoxicity against human SiHa cells under oxic condition assessed as inhibition of cell proliferation after 4 hrs; type: functional, cell-based; procedure, shortened: as §2
SiHa [6] = assay: Antitumor activity against human SiHa cells xenografted in immunocompromized gamma irradiated mouse assessed as log cell kill at 42 umol/kg, iv tumor excised post 18 hrs followed by culturing for 14 days under hypoxic condition; type: functional
Procedure, shortened: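 Male immunocompromised mice bearing subcutaneous tumours (10^7 cultured cells), randomized at 8–10 mm mean diameter. Compound in PBS with 4 equiv sodium bicarbonate given iv (tail vein), alone or 5 min after 15 Gy whole-body cobalt-60 γ-irradiation, which sterilizes oxygenated cells. Tumours excised 18 h after dosing and plated for clonogens for 14 days. n = 3 (vehicle or compound alone) or 5 (irradiated groups).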

SiHa [7] = assay: Antitumor activity against human SiHa cells xenografted in immunocompromized gamma irradiated mouse assessed as number of colony forming cells per gram of tumor tissue at 42 umol/kg, iv tumor excised post 18 hrs followed by culturing for 14 days; type: functional
Procedure, shortened: (§3)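 SiHa tumours grown subcutaneously in male mice from 10⁷ cultured cells; randomized at 8−10 mm mean diameter. Compound in phosphate-buffered saline with 4 equiv sodium bicarbonate, given via tail vein at the stated dose, alone or 5 min after 15 Gy whole-body cobalt-60 γ irradiation. Tumours excised 18 h after dosing, cells cultured 14 days for clonogens. Groups of 3 (drug alone) or 5 (radiation + drug).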

SiHa [8] = assay: Antitumor activity against human SiHa cells xenografted in immunocompromized mouse assessed as number of colony forming cells per gram of tumor tissue at 42 umol/kg, iv tumor excised post 18 hrs followed by culturing for 14 days; type: functional; procedure, shortened: as §3
NCI-H460 = assay: Toxicity in human H460 cells xenografted immunocompromized mouse at 75 umol/kg, iv; details: in vivo
SiHa [9] = assay: Cytotoxicity against human SiHa cells under oxic condition after 4 hrs by clonogenic assay; type: functional, cell-based
Procedure, shortened: (§4)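 Cells were exposed to drug in duplicate for 4 h at 37 °C, either aerobic (95% air, 5% CO₂) or in an anaerobic chamber (<0.001% O₂). Medium was αMEM + 10% FCS with added glucose (final 17 mmol/L) and 200 μmol/L 2′-deoxycytidine. Cells were then trypsinized and plated; colonies >50 cells were counted after 14 days (methylene blue). C10 = concentration giving 10% survival vs controls; HCR = C10(oxic)/C10(hypoxic).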

SiHa [10] = assay: Cytotoxicity against human SiHa cells under hypoxic condition assessed as after 4 hrs by clonogenic assay; type: functional, cell-based; procedure, shortened: as §4

SMILES	Ratio IC50 (HT-29 [1])	IC50 (HT-29 [2]) [µM]	IC50 (HT-29 [3]) [µM]	IC50 (SiHa [4]) [µM]	IC50 (SiHa [5]) [µM]	LCK (SiHa [6])	log10cfu (SiHa [7])	log10cfu (SiHa [8])	Activity (NCI-H460)	Activity (SiHa [9])	Activity (SiHa [10])
COc1cc2cc(C(=O)N3CC(CCl)c4c3cc([N+](=O)[O-])c3cc(C(=O)NCCO)ccc43)[nH]c2c(OC)c1OC (stereo not given)	1.7	5.7	3.2	–	–	–	–	–	–	–	–
N#Cc1ccc2c3c(cc([N+](=O)[O-])c2c1)N(C(=O)c1cc2cc(OCCO)ccc2[nH]1)CC3COS(=O)(=O)Cc1ccccc1 (stereo not given)	5.2	2.5	0.49	0.035	0.71	–	–	–	–	–	–
CN(C)CCOc1ccc2[nH]c(C(=O)N3CC(COS(C)(=O)=O)c4c3cc([N+](=O)[O-])c3cc(S(=O)(=O)NCCO)ccc43)cc2c1 (stereo not given)	7.4	13	2.2	0.38	4.1	–	–	–	–	–	–
CN(C)CCOc1ccc2[nH]c(C(=O)N3CC(COS(=O)(=O)Cc4ccccc4)c4c3cc([N+](=O)[O-])c3cc(S(=O)(=O)NCCO)ccc43)cc2c1 (stereo not given)	9.7	38	3.9	0.055	4.5	–	–	–	–	–	–
CN(C)CCOc1ccc2[nH]c(C(=O)N3CC(COS(=O)(=O)Cc4ccccc4)c4c3cc([N+](=O)[O-])c3cc(S(N)(=O)=O)ccc43)cc2c1 (stereo not given)	18	1.6	0.09	0.045	0.37	–	–	–	–	–	–
CN(C)CCOc1ccc2[nH]c(C(=O)N3CC(CCl)c4c3cc([N+](=O)[O-])c3cc(C(=O)NCCO)ccc43)cc2c1 (stereo not given)	485	12	0.11	0.24	4.2	–	–	–	–	–	–
NC(=O)c1ccc2c3c(cc([N+](=O)[O-])c2c1)N(C(=O)c1cc2cc(OCCOP(=O)(O)O)ccc2[nH]1)CC3COS(=O)(=O)Cc1ccccc1 (stereo not given)	–	–	–	–	–	0.37	5.09	6.91	Non-toxic	–	–
COc1ccc(/C=C/C(=O)N2CC(COS(C)(=O)=O)c3c2cc([N+](=O)[O-])c2cc(S(=O)(=O)NCCO)ccc32)cc1 (stereo not given)	31	26	4.1	0.32	11	–	–	–	–	–	–
CN(C)CCOc1ccc2[nH]c(C(=O)N3CC(COS(=O)(=O)Cc4ccccc4)c4c3cc([N+](=O)[O-])c3cc(C(=O)NCCO)ccc43)cc2c1 (stereo not given)	12	4.3	0.57	0.21	2.3	–	–	–	–	Active	Active
COc1cc2cc(C(=O)N3CC(CCl)c4c3cc([N+](=O)[O-])c3cc(S(=O)(=O)NCCOP(=O)(O)O)ccc43)[nH]c2c(OC)c1OC (stereo not given)	–	–	–	–	–	0.54	–	–	–	–	–
COc1cc2cc(C(=O)N3CC(COS(=O)(=O)Cc4ccccc4)c4c3cc([N+](=O)[O-])c3cc(C#N)ccc43)[nH]c2c(OC)c1OC (stereo not given)	94	2.6	0.043	0.026	0.65	–	–	–	–	–	–
O=C(c1cc2cc(OCCN3CCOCC3)ccc2[nH]1)N1CC(COS(=O)(=O)Cc2ccccc2)c2c1cc([N+](=O)[O-])c1cc(S(=O)(=O)NCCOP(=O)(O)O)ccc21 (stereo not given)	–	–	–	–	–	0.34	4.76	7.08	–	–	–
COc1ccc(/C=C/C(=O)N2CC(COS(=O)(=O)Cc3ccccc3)c3c2cc([N+](=O)[O-])c2cc(C#N)ccc32)cc1O (stereo not given)	5.4	3.4	0.62	0.019	0.57	–	–	–	–	Active	Active
COc1cc2cc(C(=O)N3CC(COS(C)(=O)=O)c4c3cc([N+](=O)[O-])c3cc(S(=O)(=O)NCCO)ccc43)[nH]c2c(OC)c1OC (stereo not given)	8.6	14	14	2.1	6.3	–	–	–	–	–	–
COc1cc2cc(C(=O)N3CC(COS(=O)(=O)Cc4ccccc4)c4c3cc([N+](=O)[O-])c3cc(C(=O)NCCO)ccc43)[nH]c2c(OC)c1OC (stereo not given)	13	15	0.61	0.16	0.9	–	–	–	–	–	–
CN(C)CCOc1ccc2[nH]c(C(=O)N3CC(COS(=O)(=O)Cc4ccccc4)c4c3cc([N+](=O)[O-])c3cc(S(=O)(=O)NCCOP(=O)(O)O)ccc43)cc2c1 (stereo not given)	–	–	–	–	–	0.18	4.92	6.92	–	–	–
CN(C)CCOc1ccc2[nH]c(C(=O)N3CC(COS(=O)(=O)Cc4ccccc4)c4c3cc([N+](=O)[O-])c3cc(C(N)=O)ccc43)cc2c1 (stereo not given)	58	2.2	0.038	0.12	0.53	–	–	–	–	–	–
COc1ccc(/C=C/C(=O)N2CC(COS(=O)(=O)Cc3ccccc3)c3c2cc([N+](=O)[O-])c2cc(S(=O)(=O)NCCOP(=O)(O)O)ccc32)cc1 (stereo not given)	–	–	–	–	–	0.78	4.32	6.74	–	–	–
COc1ccc(/C=C/C(=O)N2CC(COS(C)(=O)=O)c3c2cc([N+](=O)[O-])c2cc(S(=O)(=O)NCCOP(=O)(O)O)ccc32)cc1 (stereo not given)	–	–	–	–	–	0.71	4.75	7.09	Non-toxic	–	–
COc1ccc(/C=C/C(=O)N2CC(COS(=O)(=O)Cc3ccccc3)c3c2cc([N+](=O)[O-])c2cc(S(=O)(=O)NCCO)ccc32)cc1 (stereo not given)	50	47	0.95	0.37	7.3	–	–	–	–	–	–
COc1cc2cc(C(=O)N3CC(COS(=O)(=O)Cc4ccccc4)c4c3cc([N+](=O)[O-])c3cc(S(=O)(=O)NCCOP(=O)(O)O)ccc43)[nH]c2c(OC)c1OC (stereo not given)	–	–	–	–	–	2.71	2.39	6.53	–	–	–
CN(C)CCOc1ccc2[nH]c(C(=O)N3CC(CCl)c4c3cc([N+](=O)[O-])c3cc(C(=O)NCCOP(=O)(O)O)ccc43)cc2c1 (stereo not given)	–	–	–	–	–	2.21	3.11	6.56	–	–	–
COc1cc2cc(C(=O)N3CC(COS(=O)(=O)Cc4ccccc4)c4c3cc([N+](=O)[O-])c3cc(S(=O)(=O)NCCO)ccc43)[nH]c2c(OC)c1OC (stereo not given)	23	8.4	0.36	0.11	0.94	–	–	–	–	–	–
O=C(c1cc2cc(OCCN3CCOCC3)ccc2[nH]1)N1CC(COS(=O)(=O)Cc2ccccc2)c2c1cc([N+](=O)[O-])c1cc(S(=O)(=O)NCCO)ccc21 (stereo not given)	<2.5	50	> 20	0.039	23	–	–	–	–	–	–
COc1cc2cc(C(=O)N3CC(COS(=O)(=O)Cc4ccccc4)c4c3cc([N+](=O)[O-])c3cc(C(=O)NCCOP(=O)(O)O)ccc43)[nH]c2c(OC)c1OC (stereo not given)	–	–	–	–	–	1.78	3.62	6.71	Non-toxic	–	–
COc1ccc(/C=C/C(=O)N2CC(COS(=O)(=O)Cc3ccccc3)c3c2cc([N+](=O)[O-])c2cc(C(N)=O)ccc32)cc1O (stereo not given)	21	4.6	0.43	0.096	2.1	–	–	–	–	Active	Active
CN(C)CCOc1ccc2[nH]c(C(=O)N3CC(COS(C)(=O)=O)c4c3cc([N+](=O)[O-])c3cc(S(=O)(=O)NCCOP(=O)(O)O)ccc43)cc2c1 (stereo not given)	–	–	–	–	–	0.33	4.65	7.18	Non-toxic	–	–
CN(C)CCOc1ccc2[nH]c(C(=O)N3CC(COS(=O)(=O)Cc4ccccc4)c4c3cc([N+](=O)[O-])c3cc(C(=O)NCCOP(=O)(O)O)ccc43)cc2c1 (stereo not given)	–	–	–	–	–	0.98	4.42	6.92	Non-toxic	–	–
